Data reported in ChEMBL document CHEMBL1212820, “Novel hinge binder improves activity and pharmacokinetic properties of BRAF inhibitors” (J Med Chem, 2010).

How the values were obtained:
[1] = target: T1, Serine/threonine-protein kinase B-raf (Homo sapiens, UniProt P15056, V600E); assay: Inhibition of BRAF V600E mutant-mediated ERK phosphorylation in human WM266.4 cells; type: cell-based
Summary of the method: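 Cellular IC50 for inhibition of phosphoERK formation.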

[2] = target: T1, Serine/threonine-protein kinase B-raf; assay: Inhibition of B-Raf V600E mutant
Summary of the method: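 Enzymatic IC50 determined in vitro against purified V600E BRAF.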

[3] = Growth inhibition of human WM266.4 cells expressing BRAF V600E mutant after 5 days by SRB assay; type: functional; conditions: WM 266-4, 120 h
Summary of the method: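 Antiproliferative SRB assay in WM266.4 (BRAF mutant), WM1361 (NRAS mutant) and D24 (BRAF/NRAS wild-type) melanoma cells, with GI50 derived from the assay.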

T1 sequence (P15056 2-766 V600E limits assumed): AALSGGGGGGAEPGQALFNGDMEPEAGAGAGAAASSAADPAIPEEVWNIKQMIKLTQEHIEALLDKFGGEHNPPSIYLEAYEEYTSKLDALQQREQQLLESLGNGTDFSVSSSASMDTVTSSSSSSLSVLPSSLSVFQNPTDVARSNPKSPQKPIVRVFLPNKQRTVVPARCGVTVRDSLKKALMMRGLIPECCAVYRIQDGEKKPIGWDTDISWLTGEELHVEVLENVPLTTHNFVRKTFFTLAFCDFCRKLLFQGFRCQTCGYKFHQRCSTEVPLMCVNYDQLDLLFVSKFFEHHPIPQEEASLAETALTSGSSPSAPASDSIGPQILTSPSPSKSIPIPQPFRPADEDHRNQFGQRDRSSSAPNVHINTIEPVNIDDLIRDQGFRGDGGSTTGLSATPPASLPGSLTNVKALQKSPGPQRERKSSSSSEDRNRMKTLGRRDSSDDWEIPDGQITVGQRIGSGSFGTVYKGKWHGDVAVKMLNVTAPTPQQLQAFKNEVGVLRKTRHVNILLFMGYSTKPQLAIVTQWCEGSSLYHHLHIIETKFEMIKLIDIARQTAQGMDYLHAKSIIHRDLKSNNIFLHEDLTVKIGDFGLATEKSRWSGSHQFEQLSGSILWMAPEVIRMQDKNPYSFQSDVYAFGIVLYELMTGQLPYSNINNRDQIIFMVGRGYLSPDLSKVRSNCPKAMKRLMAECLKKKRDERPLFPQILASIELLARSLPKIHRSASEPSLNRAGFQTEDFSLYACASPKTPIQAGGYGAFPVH

Row | SMILES | IC50 [1] [nM] | IC50 [2] [nM] | GI50 [3] [nM]
1 | CN1CCN(c2cnc3c(Oc4ccc(NC(=O)Nc5cc(C(C)(C)C)nn5-c5ccccc5)c(F)c4)ccnc3n2)CC1 | 750 | 4100 | 417
2 | CSc1cc(Oc2ccnc3[nH]c(=O)c(C)nc23)ccc1NC(=O)Nc1cc(C(C)(C)C)nn1-c1ccccc1 | 3 | 20 | 4
3 | O=C1CNc2nccc(Oc3ccc(NC(=O)Nc4cc(C(F)(F)F)ccc4F)cc3)c2N1 | 3500 | 54 | 1690
4 | Cc1ccc(-n2nc(C(C)(C)C)cc2NC(=O)Nc2ccc(Oc3ccnc4[nH]c(=O)c(C)nc34)c3ccccc23)cc1 | 5 | 99 | 75
5 | Cn1nc(C(C)(C)C)cc1NC(=O)Nc1ccc(Oc2ccnc3[nH]c(=O)cnc23)cc1F | 620 | 17 | 760
6 | CNc1cnc2c(Oc3ccc(NC(=O)Nc4cc(C(F)(F)F)ccc4F)c(F)c3)ccnc2n1 | 45000 | 107 | 48000
7 | Cc1ccc(-n2nc(C(C)(C)C)cc2NC(=O)Nc2ccc(Oc3ccnc4nc(C)c(=O)[nH]c34)c3ccccc23)cc1 | 176 | 17000 | 1500
8 | O=C(Nc1ccc(Oc2ccnc3ncc(=O)[nH]c23)cc1)Nc1cc(C(F)(F)F)ccc1F | 4200 | 1290 | 4000
9 | CN(C)c1cnc2c(Oc3ccc(NC(=O)Nc4cc(C(C)(C)C)nn4-c4ccccc4)c(F)c3)ccnc2n1 | 1700 | > 10000 | 1100
10 | CC(C)(C)c1cc(NC(=O)c2cccc(Oc3ccnc4[nH]c(=O)cnc34)c2)n(-c2ccccc2)n1 | 5000 | 870 | 2000
11 | Cc1ccc(-n2nc(C(C)(C)C)cc2NC(=O)Nc2ccc(Oc3ccnc4nc(N5CCOCC5)cnc34)cc2F)cc1 | 280 | > 10000 | 235
12 | Cc1ccc(-n2nc(C(C)(C)C)cc2NC(=O)Nc2cccc(Oc3ccnc4[nH]c(=O)c(C)nc34)c2)cc1 | 69 | 132 | 69
13 | CC(C)(C)c1cc(NC(=O)Nc2ccc(Oc3ccnc4ncc(=O)[nH]c34)c3ccccc23)n(-c2ccccc2)n1 | 48 | 264 | 73
14 | Cc1ccc(-n2nc(C(C)(C)C)cc2NC(=O)Nc2ccc(Oc3ccnc4[nH]c(=O)cnc34)c3ccccc23)cc1 | 10 | 80 | 80
15 | Cc1nc2nccc(Oc3ccc(NC(=O)Nc4cc(C(C)(C)C)nn4-c4ccccc4)c4ccccc34)c2[nH]c1=O | 141 | 3000 | 95
16 | CN1CCN(c2cnc3c(Oc4ccc(NC(=O)Nc5cc(C(F)(F)F)ccc5F)c(F)c4)ccnc3n2)CC1 | 16000 | 110 | 120
17 | O=C(Nc1ccc(Oc2ccnc3nc(N4CCOCC4)cnc23)cc1F)Nc1cc(C(F)(F)F)ccc1F | 3800 | 97 | 1120
18 | O=C(Nc1ccc(Oc2ccnc3[nH]c(=O)c(=O)[nH]c23)cc1F)Nc1cc(C(F)(F)F)ccc1F | 600 | 5 | 1450
19 | CC(C)(C)c1cc(NC(=O)Nc2ccc(Oc3ccnc4[nH]c(=O)c(N)nc34)c3ccccc23)n(-c2ccccc2)n1 | 7 | 85 | 9
20 | O=C(Nc1cc(C(F)(F)F)ccc1F)Nc1ccc(Oc2ccnc3nc(C(F)(F)F)c(=O)[nH]c23)c2ccccc12 | 8500 | 1080 | 10000
21 | CSc1cc(Oc2ccnc3[nH]c(=O)cnc23)ccc1NC(=O)Nc1ccc(Cl)c(C(F)(F)F)c1 | 187 | 4 | 118
22 | O=C(Nc1cc(C(F)(F)F)ccc1F)Nc1ccc(Oc2ccnc3ncc(=O)[nH]c23)c2ccccc12 | 2070 | 84 | 486
23 | O=C(Nc1ccc(Oc2ccnc3[nH]c(=O)cnc23)cc1)Nc1ccc(Cl)c(C(F)(F)F)c1 | 4890 | 11 | 9100
